Source: ChEMBL document CHEMBL1821698, “Synthesis and biological activities of (R)- and (S)-N-(4-Methoxyphenyl)-N,2,6-trimethyl-6,7-dihydro-5H-cyclopenta[d]pyrimidin-4-aminium chloride as potent cytotoxic antitubulin agents” (J Med Chem, 2011)
Activity calls are given as the source filed them. The rule behind the calls is not given here.

How the values were obtained:
[1] = Inhibition of bovine brain tubulin assembly
MDA-MB-435 [2] = experiment: Cell cycle arrest in human MDA-MB-435 cells assessed as accumulation of cells at G2/M phase at 3 times IC50 after 18 hrs by flow cytometry; format: functional
SK-OV-3 [3] = experiment: Relative resistance ratio of IC50 for MDR-1-6/6 overexpressing human SKOV3 cells to IC50 for human SKOV3 cells; format: functional
SK-OV-3 [4] = experiment: Antiproliferative activity against MDR-1-6/6 overexpressing human SKOV3 cells; format: functional, cell-based
SK-OV-3 [5] = experiment: Antiproliferative activity against human SKOV3 cells; format: functional, cell-based
HeLa [6] = experiment: Relative resistance ratio of IC50 for beta3-tubulin overexpressing human HeLa cells to IC50 for human HeLa cells; format: functional
HeLa [7] = experiment: Antiproliferative activity against beta3-tubulin overexpressing human HeLa cells; format: functional, cell-based
HeLa [8] = experiment: Antiproliferative activity against human HeLa cells; format: functional, cell-based
[9] = Ratio of EC50 for microtubule depolymerization in A-10 cells to IC50 for human MDA-MB-435 cells
[10] = Inhibition of microtubule polymerization in A-10 cells; details: A10
MDA-MB-435 [11] = experiment: Antiproliferative activity against human MDA-MB-435 cells by SRB assay; format: functional, cell-based
How it was run: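 SRB assay on drug-sensitive MDA-MB-435 cells; IC50 is the concentration giving 50% inhibition of proliferation, n = 3.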

MDA-MB-435 [12] = experiment: Cell cycle arrest in human MDA-MB-435 cells assessed as accumulation of cells at subG1 phase at 3 times IC50 after 18 hrs by flow cytometry; format: functional, cell-based
tubulin (Bos taurus) [13] = experiment: Displacement of [3H]colchicine from bovine brain tubulin using purified tubulin at 1 uM
tubulin (Bos taurus) [14] = experiment: Displacement of [3H]colchicine from bovine brain tubulin at 5 uM

Structure (SMILES) | IC50 [1] | IC50 (SK-OV-3 [4]) | IC50 (SK-OV-3 [5]) | IC50 (HeLa [7]) | IC50 (HeLa [8]) | EC50 [10] | IC50 (MDA-MB-435 [11]) | Activity (MDA-MB-435 [2]) | Ratio IC50 (SK-OV-3 [3]) | Ratio IC50 (HeLa [6]) | Ratio [9] | Activity (MDA-MB-435 [12]) | inhibition (tubulin (Bos taurus) [13]) | inhibition (tubulin (Bos taurus) [14])
COc1ccc(/C=C\c2cc(OC)c(OC)c(OC)c2)cc1O [COMBRETASTATIN A4] |  | 22 nM | 6.05 nM |  |  | 13 nM | 3.4 nM | 88.4% |  |  |  |  | 85% | 98%
COc1ccc(N(C)c2nc(C)nc3c2CC(C)C3)cc1.Cl (racemic) | 1500 nM | 60.9 nM | 34.5 nM | 23.9 nM | 37.3 nM | 56 nM | 17 nM | 65.9% | 1.8 | 0.6 | 3 | Active | 59% | 87%

Further lines, with some results ahead:

IC50 [1] | IC50 (SK-OV-3 [4]) | IC50 (SK-OV-3 [5]) | IC50 (HeLa [7]) | IC50 (HeLa [8]) | EC50 [10] | IC50 (MDA-MB-435 [11]) | Structure (SMILES) | Activity (MDA-MB-435 [2]) | Ratio IC50 (SK-OV-3 [3]) | Ratio IC50 (HeLa [6]) | Ratio [9] | Activity (MDA-MB-435 [12]) | inhibition (tubulin (Bos taurus) [13]) | inhibition (tubulin (Bos taurus) [14])
1300 nM | 62.6 nM | 16.4 nM | 13.3 nM | 19 nM | 23 nM | 12 nM | COc1ccc(N(C)c2nc(C)nc3c2C[C@H](C)C3)cc1.Cl | 49.2% | 3.8 | 0.7 | 2 | Active | 70% | 93%
2100 nM | 120 nM | 85.9 nM | 67.7 nM | 92.9 nM | 278 nM | 51 nM | COc1ccc(N(C)c2nc(C)nc3c2C[C@@H](C)C3)cc1.Cl | 91.4% | 1.4 | 0.7 | 5 |  | 37% | 77%
 | 4880 nM | 2.95 nM |  |  |  |  | CC(=O)O[C@H]1C(=O)[C@@]2(C)[C@H]([C@H](OC(=O)c3ccccc3)[C@]3(O)C[C@H](OC(=O)[C@H](O)[C@@H](NC(=O)c4ccccc4)c4ccccc4)C(C)=C1C3(C)C)[C@]1(OC(C)=O)CO[C@@H]1C[C@@H]2O [PACLITAXEL] |  |  |  |  |  |  | 
